According to ChEMBL document CHEMBL4145521, “Regioselective synthesis of 3,4-diaryl-5-unsubstituted isoxazoles, analogues of natural cytostatic combretastatin A4” (Eur J Med Chem, 2018):

How the values were obtained:
Format in all cases: functional
CAKI-1 [1] = assay: Cytotoxicity against human Caki1 cells assessed as cell growth at 1 uM incubated for 48 hrs by sulforhodamine B assay relative to control; settings: CAKI-1, 48 h, read-out: Activity
SF-268 = assay: Cytotoxicity against human SF268 cells assessed as cell growth at 0.01 uM incubated for 48 hrs by sulforhodamine B assay relative to control; settings: SF-268, 48 h, read-out: Activity
OVCAR-5 = assay: Cytotoxicity against human OVCAR5 cells assessed as cell growth at 10 uM incubated for 48 hrs by sulforhodamine B assay relative to control; settings: OVCAR-5, 48 h, read-out: Activity
HCT-116 = assay: Cytotoxicity against human HCT116 cells assessed as cell growth at 100 uM incubated for 48 hrs by sulforhodamine B assay relative to control; settings: HCT-116, 48 h, read-out: Activity
SW-620 = assay: Cytotoxicity against human SW620 cells assessed as cell growth at 100 uM incubated for 48 hrs by sulforhodamine B assay relative to control; settings: SW-620, 48 h, read-out: Activity
HCT-15 = assay: Cytotoxicity against human HCT15 cells assessed as cell growth at 100 uM incubated for 48 hrs by sulforhodamine B assay relative to control; settings: HCT-15, 48 h, read-out: Activity
PC-3 = assay: Cytotoxicity against human PC3 cells assessed as cell growth at 1 uM incubated for 48 hrs by sulforhodamine B assay relative to control; settings: PC-3, 48 h, read-out: Activity
TK-10 = assay: Cytotoxicity against human TK10 cells assessed as cell growth at 0.1 uM incubated for 48 hrs by sulforhodamine B assay relative to control; settings: TK-10, 48 h, read-out: Activity
SN12C = assay: Cytotoxicity against human SN12C cells assessed as cell growth at 10 uM incubated for 48 hrs by sulforhodamine B assay relative to control; settings: read-out: Activity
UACC-62 = assay: Cytotoxicity against human UACC62 cells assessed as cell growth at 100 uM incubated for 48 hrs by sulforhodamine B assay relative to control; settings: UACC-62, 48 h, read-out: Activity
SNB-75 = assay: Cytotoxicity against human SNB75 cells assessed as cell growth at 10 uM incubated for 48 hrs by sulforhodamine B assay relative to control; settings: SNB-75, 48 h, read-out: Activity
M14 = assay: Cytotoxicity against human M14 cells assessed as cell growth at 0.1 uM incubated for 48 hrs by sulforhodamine B assay relative to control; settings: M14, 48 h, read-out: Activity
RPMI-8226 = assay: Cytotoxicity against human RPMI8226 cells assessed as cell growth at 0.01 uM incubated for 48 hrs by sulforhodamine B assay relative to control; settings: RPMI-8226, 48 h, read-out: Activity
UO-31 = assay: Cytotoxicity against human UO31 cells assessed as cell growth at 100 uM incubated for 48 hrs by sulforhodamine B assay relative to control; settings: UO-31, 48 h, read-out: Activity
OVCAR-4 = assay: Cytotoxicity against human OVCAR4 cells assessed as cell growth at 0.1 uM incubated for 48 hrs by sulforhodamine B assay relative to control; settings: OVCAR-4, 48 h, read-out: Activity
NCI/ADR-RES = assay: Cytotoxicity against human NCI/ADR-RES cells incubated for 48 hrs by sulforhodamine B assay
HOP-92 = assay: Cytotoxicity against human HOP92 cells assessed as cell growth at 10 uM incubated for 48 hrs by sulforhodamine B assay relative to control; settings: HOP-92, 48 h, read-out: Activity
MCF7 [2] = assay: Cytotoxicity against human MCF7 cells assessed as cell growth at 1 uM incubated for 48 hrs by sulforhodamine B assay relative to control; settings: MCF7, 48 h, read-out: Activity
NCI-H23 = assay: Cytotoxicity against human NCI-H23 cells assessed as cell growth at 1 uM incubated for 48 hrs by sulforhodamine B assay relative to control; settings: NCI-H23, 48 h, read-out: Activity
MCF7 [3] = assay: Cytotoxicity against human MCF7 cells assessed as cell growth at 10 uM incubated for 48 hrs by sulforhodamine B assay relative to control; settings: MCF7, 48 h, read-out: Activity
CAKI-1 [4] = assay: Cytotoxicity against human Caki1 cells assessed as cell growth at 10 uM incubated for 48 hrs by sulforhodamine B assay relative to control; settings: CAKI-1, 48 h, read-out: Activity
RXF 393 = assay: Cytotoxicity against human RXF393 cells assessed as cell growth at 100 uM incubated for 48 hrs by sulforhodamine B assay relative to control; settings: RXF 393, 48 h, read-out: Activity
COLO 205 = assay: Cytotoxicity against human COLO205 cells assessed as cell growth at 100 uM incubated for 48 hrs by sulforhodamine B assay relative to control; settings: COLO 205, 48 h, read-out: Activity
ACHN = assay: Cytotoxicity against human ACHN cells assessed as cell growth at 0.01 uM incubated for 48 hrs by sulforhodamine B assay relative to control; settings: read-out: Activity
T47D = assay: Cytotoxicity against human T47D cells incubated for 48 hrs by sulforhodamine B assay
Paracentrotus lividus = assay: Antimitotic activity against Paracentrotus lividus embryo assessed as embryo spinning after 15 mins to 20 hrs by light microscopy
How it was run: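 Free-swimming blastulae from the same culture were used just after hatching (8–10 h post-fertilization). They were kept in filtered seawater at room temperature and exposed to 2-fold decreasing concentrations. Spinning at the well bottom instead of forward swimming was monitored from 15 min to 20 h under light microscopy. The effective threshold concentration was recorded from duplicates.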

SK-OV-3 = assay: Cytotoxicity against human SKOV3 cells assessed as cell growth at 100 uM incubated for 48 hrs by sulforhodamine B assay relative to control; settings: SK-OV-3, 48 h, read-out: Activity
KM12 = assay: Cytotoxicity against human KM12 cells assessed as cell growth at 1 uM incubated for 48 hrs by sulforhodamine B assay relative to control; settings: KM12, 48 h, read-out: Activity
BT-549 = assay: Cytotoxicity against human BT549 cells assessed as cell growth at 100 uM incubated for 48 hrs by sulforhodamine B assay relative to control; settings: BT-549, 48 h, read-out: Activity
OVCAR-8 = assay: Cytotoxicity against human OVCAR8 cells assessed as cell growth at 0.01 uM incubated for 48 hrs by sulforhodamine B assay relative to control; settings: OVCAR-8, 48 h, read-out: Activity
NCI-H322M = assay: Cytotoxicity against human NCI-H322M cells assessed as cell growth at 0.01 uM incubated for 48 hrs by sulforhodamine B assay relative to control; settings: read-out: Activity
SR = assay: Cytotoxicity against human SR cells assessed as cell growth at 100 uM incubated for 48 hrs by sulforhodamine B assay relative to control; settings: read-out: Activity
A498 = assay: Cytotoxicity against human A498 cells assessed as cell growth at 100 uM incubated for 48 hrs by sulforhodamine B assay relative to control; settings: A498, 48 h, read-out: Activity

**Q.** With COc1ccc(-c2nocc2-c2cc(OC)c(OC)c(OC)c2)cc1 as the compound, how does the growth at 1 µM (CAKI-1 [1]) read?
**A.** 47%

**Q.** What about the growth at 0.01 µM (SF-268) of the same compound?
**A.** 95%

**Q.** What about the growth at 10 µM (OVCAR-5) of the same compound?
**A.** 39%

**Q.** What about the growth at 100 µM (HCT-116) of the same compound?
**A.** -29%

**Q.** What about the growth at 100 µM (SW-620) of the same compound?
**A.** 7%

**Q.** What about the growth at 100 µM (HCT-15) of the same compound?
**A.** 1%

**Q.** And the growth at 1 µM (PC-3)?
**A.** 18%

**Q.** And the growth at 0.1 µM (TK-10)?
**A.** 46%

**Q.** And the growth at 10 µM (SN12C)?
**A.** 34%

**Q.** And the growth at 100 µM (UACC-62)?
**A.** -38%

**Q.** What about the growth at 10 µM (SNB-75) of the same compound?
**A.** 19%

**Q.** What about the growth at 0.1 µM (M14) of the same compound?
**A.** 41%

**Q.** And the growth at 0.01 µM (RPMI-8226)?
**A.** 100%

**Q.** What about the growth at 100 µM (UO-31) of the same compound?
**A.** -27%

**Q.** What about the growth at 0.1 µM (OVCAR-4) of the same compound?
**A.** 73%

**Q.** And the GI50 (NCI/ADR-RES; read-out: GI50)?
**A.** 0.0538 µM

**Q.** And the LC50 (NCI/ADR-RES; read-out: LC50)?
**A.** > 100 µM

**Q.** What about the TGI (NCI/ADR-RES; read-out: TGI) of the same compound?
**A.** 37.2 µM

**Q.** What about the GI50 (NCI/ADR-RES; read-out: pGI50 (converted)) of the same compound?
**A.** 0.0537 µM

**Q.** What about the LC50 (NCI/ADR-RES; read-out: pLC50 (converted)) of the same compound?
**A.** > 100 µM

**Q.** And the TGI (NCI/ADR-RES; read-out: pTGI (converted))?
**A.** 37.2 µM

**Q.** And the growth at 10 µM (HOP-92)?
**A.** 49%

**Q.** And the growth at 1 µM (MCF7 [2])?
**A.** 19%

**Q.** And the growth at 1 µM (NCI-H23)?
**A.** 29%

**Q.** And the growth at 10 µM (MCF7 [3])?
**A.** 14%

**Q.** What about the growth at 10 µM (CAKI-1 [4]) of the same compound?
**A.** 36%

**Q.** And the growth at 100 µM (RXF 393)?
**A.** -2%

**Q.** What about the growth at 100 µM (COLO 205) of the same compound?
**A.** -40%

**Q.** What about the growth at 0.01 µM (ACHN) of the same compound?
**A.** 94%

**Q.** What about the LC50 (T47D; read-out: LC50) of the same compound?
**A.** > 100 µM

**Q.** And the TGI (T47D; read-out: TGI)?
**A.** 86.3 µM

**Q.** And the LC50 (T47D; read-out: pLC50 (converted))?
**A.** > 100 µM

**Q.** What about the TGI (T47D; read-out: pTGI (converted)) of the same compound?
**A.** 87.1 µM

**Q.** What about the EC (Paracentrotus lividus) of the same compound?
**A.** 1 µM

**Q.** What about the growth at 100 µM (SK-OV-3) of the same compound?
**A.** 5%

**Q.** What about the growth at 1 µM (KM12) of the same compound?
**A.** 20%

**Q.** What about the growth at 100 µM (BT-549) of the same compound?
**A.** -24%

**Q.** And the growth at 0.01 µM (OVCAR-8)?
**A.** 103%

**Q.** And the growth at 0.01 µM (NCI-H322M)?
**A.** 95%

**Q.** What about the growth at 100 µM (SR) of the same compound?
**A.** -7%

**Q.** And the growth at 100 µM (A498)?
**A.** -33%
